Data on six compounds can be found in paper PMC2755653 (Journal of pharmaceutical sciences, 2009).

Structures are written as SMILES.

In one series the test system is MDCKII-WT cells. Kind of series: Cellular accumulation of radiolabeled drug in MDCKII-WT cell monolayers. The format is cell-based, canine. The conditions noted are these: for increase in cellular accumulation compared to control: 0.03% w/w Pluronic P85 (CMC).
The target in the next series is P-gp (Homo sapiens, UniProt P08183). Put plainly: Cellular accumulation of radiolabeled drug in MDCKII-MDR1 cell monolayers. The format is cell-based. Conditions: for cellular accumulation at 0.5% w/w P85 versus control without P85 / change in cellular accumulation at Pluronic P85 concentrations above the CMC / change in cellular accumulation with Pluronic P85 up to the CMC / increase in cellular accumulation compared to control: MDR1 cells; for (WT/MDR1) accumulation ratio: nelfinavir.

The nature of series [1]: Cell-free equilibrium dialysis with Pluronic P85. Conditions: for time to equilibrium: equilibrium dialysis, MWCO 50,000 membrane, 37°C. The format is physicochemical. The essentials: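 Two-chamber dialysis across a 50,000 Da MWCO membrane at 37°C, stirred, in pH 7.4 HEPES/bicarbonate buffer. Radiolabeled test compound was in the donor and buffer in the receiver. Below CMC, P85 was on both sides. For micellar levels, the receiver held 0.025% w/w and the donor target plus 0.005% w/w. Free fraction was receiver/donor concentration; a transfer-rate model was fitted.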
(In general: Equilibrium dialysis compares concentrations on both sides of a semipermeable membrane.)

The conditions of series [2]: cited from earlier work.
[3] abbreviates: at the CMC of Pluronic P85 (0.03% w/w; printed 0.035% w/w for nelfinavir).

P-gp, sequence (P08183 whole entry): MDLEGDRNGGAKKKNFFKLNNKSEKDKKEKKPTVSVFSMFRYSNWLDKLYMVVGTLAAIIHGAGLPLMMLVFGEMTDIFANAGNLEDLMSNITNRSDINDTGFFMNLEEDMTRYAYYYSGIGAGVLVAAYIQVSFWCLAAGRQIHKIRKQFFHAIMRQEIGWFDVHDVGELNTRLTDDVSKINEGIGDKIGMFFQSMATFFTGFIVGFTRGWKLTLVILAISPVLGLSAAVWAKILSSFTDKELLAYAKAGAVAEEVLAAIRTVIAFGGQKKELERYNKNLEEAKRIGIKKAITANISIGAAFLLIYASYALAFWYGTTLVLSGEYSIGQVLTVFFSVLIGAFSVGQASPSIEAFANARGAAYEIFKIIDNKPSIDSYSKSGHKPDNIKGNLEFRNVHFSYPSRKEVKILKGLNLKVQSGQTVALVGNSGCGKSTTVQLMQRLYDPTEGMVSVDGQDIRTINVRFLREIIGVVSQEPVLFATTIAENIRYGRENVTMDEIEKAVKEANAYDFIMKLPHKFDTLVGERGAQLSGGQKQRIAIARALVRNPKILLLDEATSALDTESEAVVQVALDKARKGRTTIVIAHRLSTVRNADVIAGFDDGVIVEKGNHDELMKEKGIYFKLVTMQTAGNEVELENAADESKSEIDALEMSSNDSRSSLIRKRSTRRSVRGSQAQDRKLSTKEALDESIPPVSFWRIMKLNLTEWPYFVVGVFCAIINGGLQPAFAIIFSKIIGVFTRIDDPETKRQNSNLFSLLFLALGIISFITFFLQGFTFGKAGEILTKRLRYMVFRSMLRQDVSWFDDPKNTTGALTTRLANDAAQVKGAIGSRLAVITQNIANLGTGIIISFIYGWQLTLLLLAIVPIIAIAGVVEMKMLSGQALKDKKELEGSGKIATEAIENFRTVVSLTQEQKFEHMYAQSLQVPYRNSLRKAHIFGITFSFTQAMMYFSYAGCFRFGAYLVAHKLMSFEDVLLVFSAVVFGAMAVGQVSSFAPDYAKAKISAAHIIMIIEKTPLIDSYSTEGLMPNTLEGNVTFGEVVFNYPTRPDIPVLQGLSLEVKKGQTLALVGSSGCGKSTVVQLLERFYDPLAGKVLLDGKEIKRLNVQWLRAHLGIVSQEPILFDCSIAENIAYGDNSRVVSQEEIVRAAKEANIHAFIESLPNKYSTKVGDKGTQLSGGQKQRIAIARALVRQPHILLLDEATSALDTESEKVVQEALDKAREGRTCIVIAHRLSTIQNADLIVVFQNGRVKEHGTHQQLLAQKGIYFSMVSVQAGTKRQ

`CC(C)(C)NC(=O)[C@@H]1C[C@@H]2CCCC[C@@H]2CN1C[C@@H](O)[C@H](Cc1ccccc1)NC(=O)[C@H](CC(N)=O)NC(=O)c1ccc2ccccc2n1` [saquinavir]: in the series on MDCKII-WT cells, the “cellular accumulation at 0.5% w/w P85 versus control without P85” value is given as “not significantly different”, the “change in cellular accumulation at Pluronic P85 concentrations above the CMC” value is given as “decline in accumulation” and the “change in cellular accumulation with Pluronic P85 up to the CMC” value (“change in cellular accumulation … to the CMC” for short) is given as “significant increase in accumulation”. Also, at P-gp, the “cellular accumulation at 0.5% w/w P85 versus control without P85” value is on record as “not significantly different”, the “change in cellular accumulation at Pluronic P85 concentrations above the CMC” value is recorded as “decline in accumulation” and the “change in cellular accumulation … to the CMC” value is “significant increase in accumulation”. Further, in series [1] (0.5% w/w Pluronic P85), the drug free is reported as 7% and the equilibrium free fraction is 0.068 ± 0.007. This compound registered an equilibrium free fraction in series [1] (absence of Pluronic P85) of 0.827 ± 0.114. The equilibrium free fraction in series [1] (setting [3]) is reported as 0.744 ± 0.031.
`CC[C@]1(O)C[C@@H]2CN(CCc3c([nH]c4ccccc34)[C@@](C(=O)OC)(c3cc4c(cc3OC)N(C)[C@H]3[C@@](O)(C(=O)OC)[C@H](OC(C)=O)[C@]5(CC)C=CCN6CC[C@]43[C@@H]65)C2)C1` [vinblastine]: the “change in cellular accumulation at Pluronic P85 concentrations above the CMC” value in the series on MDCKII-WT cells and on P-gp was “significant only at 0.5% w/w” throughout. In addition, the “increase in cellular accumulation compared to control” value is given as 3 fold in the series on MDCKII-WT cells, 21 fold at P-gp (0.05% w/w Pluronic P85 (maximum)) and 10 fold at P-gp (0.5% w/w Pluronic P85). Moreover, the “log P” value in series [2] was 1.89.
For `Nc1nc(NC2CC2)c2ncn([C@H]3C=C[C@@H](CO)C3)c2n1` [abacavir], the “change in cellular accumulation at Pluronic P85 concentrations above the CMC” value with MDCKII-WT cells and on P-gp was “significant decline” throughout. Moreover, the “change in cellular accumulation … to the CMC” value in the series with MDCKII-WT cells was “no significant increase”; at P-gp, “significant increase”. In addition, the “drug associated with the micelles” value in series [1] (0.5% w/w Pluronic P85) was “roughly 10%”. The equilibrium free fraction in series [1] (0.5% w/w Pluronic P85) was 0.871 ± 0.095; in series [1] (absence of Pluronic P85), 1.057 ± 0.212; in series [1] (setting [3]) it was 0.984 ± 0.083. Also, the time to equilibrium in series [1] is reported as ~ 20 hrs.
With `Cc1c(O)cccc1C(=O)N[C@@H](CSc1ccccc1)[C@H](O)CN1C[C@H]2CCCC[C@H]2C[C@H]1C(=O)NC(C)(C)C` [nelfinavir], the “cellular accumulation at 0.5% w/w P85 versus control without P85” value is recorded as “significantly lower than WT control” in the series on MDCKII-WT cells and “not statistically different” on P-gp. For the same compound, the “change in cellular accumulation at Pluronic P85 concentrations above the CMC” value with MDCKII-WT cells and on P-gp was “decreased significantly” throughout. In addition, the “change in cellular accumulation … to the CMC” value in the series on MDCKII-WT cells is “no statistically significant enhancement”; at P-gp it was “increased significantly”. The “increase in cellular accumulation compared to control” value with MDCKII-WT cells is reported as 1.3 fold; at P-gp (0.03% w/w Pluronic P85), 6 fold. For the same compound, the “(WT/MDR1) accumulation ratio” value on P-gp (0.03% w/w P85) is reported as 1.4; at P-gp (0.5% w/w P85 (highest dose)) it was 1.23; at P-gp (absence of P85, 3 h accumulation) it was 6. Further, the drug free in series [1] (0.1% w/w Pluronic P85) is recorded as 20%; in series [1] (0.5% w/w Pluronic P85), 5%. The equilibrium free fraction in series [1] (0.1% w/w Pluronic P85) is 0.194 ± 0.02; in series [1] (absence of Pluronic P85), 0.953 ± 0.109; in series [1] (setting [3]) it was 0.941 ± 0.045. Besides, the time to equilibrium in series [1] is ~ 50 hrs.
For the compound `COc1cc2c(cc1OC)CN(CCc1ccc(NC(=O)c3cccc4c(=O)c5cccc(OC)c5[nH]c34)cc1)CC2` [GF120918], the “increase in nelfinavir accumulation compared to control” value with MDCKII-WT cells (highest concentration of GF120918 used) is reported as 5 fold. The “Emax (maximal effect on nelfinavir accumulation)” value with MDCKII-WT cells (sigmoid Emax model, mean ± SE) was 4.76 ± 0.2 DPM normalized to stock / mg protein.
Take `OC[C@@H](O)[C@@H](O)[C@H](O)[C@H](O)CO` [mannitol]: the “change in cellular accumulation at Pluronic P85 concentrations above the CMC” value with MDCKII-WT cells and at P-gp was “no effect” each time. Also, the results for the equilibrium free fraction in series [1] (0.1% w/w Pluronic P85) and in series [1] (absence of Pluronic P85) were 0.968 ± 0.04 and 0.994 ± 0.06, respectively. In series [1], the time to equilibrium is reported as ~ 15 hrs.

As usually defined, the log P is the decadic logarithm of the partition coefficient of the neutral form, usually between octanol and water.
